The source of these data is ChEMBL document CHEMBL1124798, “Design of peptidomimetic delta opioid receptor antagonists using the message-address concept” (J Med Chem, 1990).

Where only a bound is given, the exact number is not on record here.

Assay [1] deals with T1, Kappa-type opioid receptor (Cavia porcellus, UniProt P41144). In words: Binding affinity was measured by the displacement of [3H]- EK in guinea pig brain membrane of opioid receptor kappa. It counts as cell membranes. The method, boiled down:
(§1)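 Radioligand displacement from guinea pig brain membranes, modified Werling method. μ sites: [3H]DAMGO. δ sites: [3H]DADLE with 1 μM DAMGO. κ sites: [3H]ethylketazocine with 1 μM DAMGO.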
In general terms: In a radioligand displacement assay an active substance lowers the binding of a labelled ligand.

In assay [2] the target is Mu-type opioid receptor (Cavia porcellus) (UniProt P97266). Put plainly: Antagonist potency was determined as the ratio of [antagonist] to (IC50 ratio-1) for Opioid receptor mu 1. It counts as functional. An outline of the steps:
(§2)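 Ke (nM) = [antagonist]/(IC50 ratio − 1). IC50 ratio is agonist IC50 with antagonist over the control IC50 in the same preparation. Antagonist preincubated 15 min. Agonists: DADLE in mouse vas deferens (δ); morphine (μ) and ethylketazocine (κ) in guinea pig ileum. n ≥ 3.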

In assay [3] the target is Kappa-type opioid receptor (Cavia porcellus) (UniProt P41144). In words: Opioid receptor kappa antagonistic activity was measured by the displacement of ethylketazocine in the guinea pig ileum at a concentration of 100 nM. It counts as functional, tissue-based. The method, boiled down:
(§3)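 Guinea pig ileum. Antagonist (nM, as stated on line) incubated 15 min before testing. Agonists: morphine (μ) and ethylketazocine (κ).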

In assay [4] the target is T1, Kappa-type opioid receptor. In words: Binding affinity was measured by the displacement of [3H]- EK in guinea pig brain membrane of Opioid receptor kappa 1. It is filed as cell membranes. An outline of the steps:
as §1

The target of assay [5] is Opioid receptors; mu & delta (Homo sapiens) (UniProt P41143+P35372). Put plainly: Selectivity ratio was determined from Ke value of Opioid receptor mu 1 and Opioid receptor delta 1. It counts as protein assay. To be noted: Cavia porcellus. An outline of the steps:
(§4)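 Ratios of Ke values, μ/δ or κ/δ. Each Ke = [antagonist]/(IC50 ratio − 1). δ from DADLE in mouse vas deferens; μ (morphine) and κ (ethylketazocine) in guinea pig ileum. 15 min antagonist preincubation, n ≥ 3.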

Assay [6] has as its target Delta-type opioid receptor (Mus musculus) (UniProt P32300). Put plainly: Antagonist potency was determined as the ratio of [antagonist] to (IC50 ratio-1) for opioid receptor delta 1. It is filed as functional. An outline of the steps:
as §2

Assay [7] has the same target. Put plainly: Opioid receptor delta 1 antagonistic activity was measured by the displacement of DADLE in the mouse vas deferens at a concentration of 100 nM. It counts as functional. The method, boiled down: (§5)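 Mouse vas deferens. Antagonist (nM, as stated on line) incubated with the preparation 15 min before testing. δ agonist [D-Ala2,D-Leu5]enkephalin.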
Assay [8] addresses Mu-type opioid receptor (Cavia porcellus) (UniProt P97266). In words: Opioid receptor mu 1 antagonistic activity was measured by the displacement of morphine in the guinea pig ileum at a concentration of 100 nM. It is filed as functional, tissue-based. An outline of the steps:
as §3

The target in assay [9] is T2, Mu-type opioid receptor (Cavia porcellus, UniProt P97266). In words: Binding affinity was measured by the displacement of [3H]- DAMGO in guinea pig brain membrane of Opioid receptor mu 1. It counts as cell membranes. An outline of the steps: as §1
T2 sequence (P97266 whole entry): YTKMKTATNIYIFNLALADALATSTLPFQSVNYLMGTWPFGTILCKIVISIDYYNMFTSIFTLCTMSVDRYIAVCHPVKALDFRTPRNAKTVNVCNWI
In assay [10] the target is Delta-type opioid receptor (Mus musculus) (UniProt P32300). Put plainly: Opioid receptor delta antagonistic activity was measured by the displacement of DADLE in the mouse vas deferens at a concentration of 100 nM. It counts as functional. The method, boiled down:
as §5

The target in assay [11] is Mu-type opioid receptor (Cavia porcellus) (UniProt P97266). Put plainly: Opioid receptor mu antagonistic activity was measured by the displacement of morphine in the guinea pig ileum at a concentration of 100 nM. It is filed as functional, tissue-based. The method, boiled down:
as §3

For assay [12], the target named is Kappa-type opioid receptor (Cavia porcellus) (UniProt P41144). Put plainly: Opioid receptor kappa 1 antagonistic activity was measured by the displacement of ethylketazocine in the guinea pig ileum at a concentration of 100 nM. It is filed as functional, tissue-based. An outline of the steps:
as §3

The target of assay [13] is T2, Mu-type opioid receptor. Put plainly: Binding affinity was measured by the displacement of [3H]- DAMGO in guinea pig brain membrane of opioid receptor mu. It is filed as cell membranes. An outline of the steps: as §1
Assay [14] concerns the target Kappa-type opioid receptor (Cavia porcellus) (UniProt P41144). Put plainly: Antagonist potency was determined as the ratio of [antagonist] to (IC50 ratio-1) for Opioid receptor kappa 1. It is filed as functional. An outline of the steps:
as §2

For assay [15], the target named is Opioid receptors; delta & kappa (Homo sapiens) (UniProt P41145+P41143). In words: Selectivity ratio was determined from Ke value of Opioid receptor kappa 1 and Opioid receptor delta 1. It counts as protein assay. The settings on record: Cavia porcellus. The method, boiled down: as §4
Chain of Opioid receptors; delta & kappa (Homo sapiens) (P41143 whole entry, looked up): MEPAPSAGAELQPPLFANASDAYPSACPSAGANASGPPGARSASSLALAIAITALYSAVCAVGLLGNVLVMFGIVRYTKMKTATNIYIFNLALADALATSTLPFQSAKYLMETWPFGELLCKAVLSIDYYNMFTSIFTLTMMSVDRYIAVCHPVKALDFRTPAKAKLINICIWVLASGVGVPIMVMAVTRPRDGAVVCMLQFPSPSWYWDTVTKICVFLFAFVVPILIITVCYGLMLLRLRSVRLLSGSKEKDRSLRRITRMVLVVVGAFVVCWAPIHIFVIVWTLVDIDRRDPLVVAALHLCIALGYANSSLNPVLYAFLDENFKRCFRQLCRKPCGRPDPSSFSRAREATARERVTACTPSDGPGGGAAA
Chain of Opioid receptors; delta & kappa (Homo sapiens) (P41145 whole entry, looked up): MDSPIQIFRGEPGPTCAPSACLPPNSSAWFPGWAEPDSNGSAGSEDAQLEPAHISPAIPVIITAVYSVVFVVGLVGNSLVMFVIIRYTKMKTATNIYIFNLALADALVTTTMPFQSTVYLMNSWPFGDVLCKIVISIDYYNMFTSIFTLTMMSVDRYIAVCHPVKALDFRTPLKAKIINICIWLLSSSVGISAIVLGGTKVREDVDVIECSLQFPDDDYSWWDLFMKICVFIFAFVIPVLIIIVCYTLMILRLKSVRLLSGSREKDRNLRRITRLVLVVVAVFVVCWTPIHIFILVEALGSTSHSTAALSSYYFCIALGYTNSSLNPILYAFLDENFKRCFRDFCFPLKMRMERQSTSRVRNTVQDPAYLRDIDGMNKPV

Chain of Opioid receptors; mu & delta (Homo sapiens) (P35372 whole entry, looked up): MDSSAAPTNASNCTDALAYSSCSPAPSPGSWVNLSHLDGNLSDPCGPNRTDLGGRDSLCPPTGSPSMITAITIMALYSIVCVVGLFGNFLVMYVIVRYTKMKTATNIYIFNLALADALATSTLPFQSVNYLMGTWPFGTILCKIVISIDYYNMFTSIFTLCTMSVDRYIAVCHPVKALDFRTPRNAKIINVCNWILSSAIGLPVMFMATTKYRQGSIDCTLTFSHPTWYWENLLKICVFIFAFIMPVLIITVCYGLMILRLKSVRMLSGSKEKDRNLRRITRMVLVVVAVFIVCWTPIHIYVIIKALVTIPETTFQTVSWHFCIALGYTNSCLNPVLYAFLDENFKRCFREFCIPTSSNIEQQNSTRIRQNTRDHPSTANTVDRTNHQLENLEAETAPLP
Chain of Opioid receptors; mu & delta (Homo sapiens) (P41143 whole entry, looked up): as the sequence (P41143 whole entry, looked up) above
Chain of Delta-type opioid receptor (Mus musculus) (P32300 whole entry): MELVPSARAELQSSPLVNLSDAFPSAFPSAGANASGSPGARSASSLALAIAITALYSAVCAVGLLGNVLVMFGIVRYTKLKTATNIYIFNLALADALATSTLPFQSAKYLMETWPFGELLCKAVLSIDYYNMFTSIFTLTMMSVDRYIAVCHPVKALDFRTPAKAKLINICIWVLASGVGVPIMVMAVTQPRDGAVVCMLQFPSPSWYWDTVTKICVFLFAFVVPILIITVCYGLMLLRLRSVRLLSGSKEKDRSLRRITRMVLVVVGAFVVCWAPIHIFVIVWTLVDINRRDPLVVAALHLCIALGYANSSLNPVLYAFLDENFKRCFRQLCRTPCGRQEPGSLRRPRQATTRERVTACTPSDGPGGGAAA
Chain of Mu-type opioid receptor (Cavia porcellus) (P97266 whole entry): as the sequence (P97266 whole entry) above
Chain of Kappa-type opioid receptor (Cavia porcellus) (P41144 whole entry): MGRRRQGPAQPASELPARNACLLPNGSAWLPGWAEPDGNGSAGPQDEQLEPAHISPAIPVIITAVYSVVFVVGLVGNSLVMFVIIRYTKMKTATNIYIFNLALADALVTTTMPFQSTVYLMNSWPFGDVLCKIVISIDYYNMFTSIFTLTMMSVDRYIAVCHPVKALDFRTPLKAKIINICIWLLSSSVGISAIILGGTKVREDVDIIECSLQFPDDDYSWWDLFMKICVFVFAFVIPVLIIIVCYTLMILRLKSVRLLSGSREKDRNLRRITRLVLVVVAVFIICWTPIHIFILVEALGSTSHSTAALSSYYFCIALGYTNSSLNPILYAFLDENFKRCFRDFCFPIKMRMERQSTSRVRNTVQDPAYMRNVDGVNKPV
T1 sequence (P41144 whole entry): as above

A word on the Ki: it is the equilibrium dissociation constant of an inhibitor or competing ligand from its target. A low value points to higher affinity. On to `C=CCN1CC[C@]23c4c5ccc(O)c4O[C@H]2c2[nH]c4ccccc4c2C[C@@]3(O)[C@H]1C5`, for which the Ki in assay [1] was found to be 321 nM; in [4], 321 nM; in assay [9], 104 nM; in assay [13] it was 104 nM. In addition, the results for the Ke in assay [2], in [6] and in [14] were over 714 nM, 1.1 nM and over 82 nM, respectively. Moreover, the IC50 ratio came to 2.2 in [3]; 93 in assay [7]; 1.1 in [8]; 93 in assay [10]; 1.1 in assay [11]; 2.2 in [12]. Also, the Selectivity ratio in assay [5] is over 655; in assay [15], over 75.

As to `CN1CC[C@]23c4c5ccc(O)c4O[C@H]2c2c(c4ccccc4n2C)C[C@@]3(O)[C@H]1C5`, the Ke in [2] is over 135 nM; in assay [6], over 416 nM; in assay [14] it was over 200 nM. The IC50 ratio came out at 0.5 in [3]; 1.2 in assay [7]; 0.74 in [8]; 1.2 in [10]; 0.74 in assay [11]; 0.5 in [12].

As to `Oc1ccc2c3c1O[C@H]1c4[nH]c5c(O)cccc5c4C[C@@]4(O)[C@@H](C2)N(CC2CC2)CC[C@]314`, the Ke in assay [2] is over 111 nM; in assay [6], 0.42 nM; in assay [14], over 250 nM. In addition, the IC50 ratio turned out to be 1.4 in [3]; 239 in [7]; 1.9 in [8]; 239 in [10]; 1.9 in assay [11]; 1.4 in assay [12]. The Selectivity ratio in assay [5] is over 264; in assay [15], over 595.

With `COc1ccc2c3c1O[C@H]1c4[nH]c5ccccc5c4C[C@@]4(O)[C@@H](C2)N(CC2CC2)CC[C@]314`, the Ki in [1] is over 1000 nM; in [4], over 1000 nM; in assay [9], 550 nM; in [13], 550 nM. In addition, the Ke in assay [2] is over 333 nM; in [6] it was over 200 nM; in assay [14] it was over 167 nM. In addition, the IC50 ratio was found to be 0.6 in assay [3]; 1.5 in assay [7]; 1.3 in [8]; 1.5 in [10]; 1.3 in assay [11]; 0.6 in [12].

As for `CCOc1cccc2c3c([nH]c12)[C@@H]1Oc2c(O)ccc4c2[C@@]12CCN(CC1CC1)[C@H](C4)[C@]2(O)C3`, the results for the Ke in assay [2] and in [6] were 13 nM and 0.57 nM, respectively. For the same molecule, the IC50 ratio in assay [3] is 0.67; in assay [7] it was 178; in [8], 8.3; in assay [10], 178; in [11] it was 8.3; in assay [12], 0.67. For the same molecule, the Selectivity ratio in assay [5] was 24.

Consider `Cc1cccc2c3c([nH]c12)[C@@H]1Oc2c(O)ccc4c2[C@@]12CCN(CC1CC1)[C@H](C4)[C@]2(O)C3`, for which the IC50 ratio came to 1.3 in [3]; 67 in assay [7]; 7.1 in [8]; 67 in [10]; 7.1 in assay [11]; 1.3 in assay [12]. For the same molecule, the Ke in assay [14] was over 333 nM. Besides, the Selectivity ratio in assay [15] is over 221.

On to `CN1CC[C@]23c4c5ccc(O)c4O[C@H]2c2[nH]c4ccccc4c2C[C@@]3(O)[C@H]1C5` [OXYMORPHINDOLE], for which the Ki came out at 4470 nM in assay [1], 4470 nM in assay [4], 468 nM in assay [9] and 468 nM in assay [13]. Besides, the Ke in assay [2] is over 111 nM; in assay [6], 5 nM; in assay [14], over 167 nM. Moreover, the IC50 ratio in assay [3] is 0.6; in [7] it was 1.6; in assay [8] it was 0.9; in [10], 1.6; in assay [11], 0.9; in assay [12], 0.6.

As for `Oc1ccc2c3c1O[C@H]1c4[nH]c5cc(F)ccc5c4C[C@@]4(O)[C@@H](C2)N(CC2CC2)CC[C@]314`, the results for the Ke in [2], in assay [6] and in assay [14] were over 125 nM, 4.4 nM and over 167 nM, respectively. The IC50 ratio in assay [3] was 1.6; in assay [7], 24; in assay [8], 1.8; in assay [10] it was 24; in assay [11], 1.8; in assay [12], 1.6. Further, the Selectivity ratio is over 28 in assay [5] and over 38 in assay [15].

Consider `Oc1ccc2c3c1O[C@H]1c4[nH]c5ccccc5c4C[C@@]4(O)[C@@H](C2)N(CC2CC2)CC[C@]314` [NALTRINDOLE], for which the results for the Ki in assay [1], in [4] and in assay [9] were 332 nM, 332 nM and 3.8 nM, respectively.

As for `Oc1ccc2c3c1O[C@H]1c4[nH]c5cc6ccccc6cc5c4C[C@@]4(O)[C@@H](C2)N(CC2CC2)CC[C@]314`, the results for the Ke in assay [2], in assay [6] and in assay [14] were over 118 nM, 27 nM and over 100 nM, respectively. Moreover, the IC50 ratio in assay [3] is 0.91; in [7], 4.7; in assay [8], 0.85; in assay [10], 4.7; in assay [11], 0.85; in assay [12] it was 0.91. Further, the Selectivity ratio in assay [5] and in assay [15] was over 4 each time.

On to `Oc1ccc2c3c1O[C@H]1c4[nH]c5c(ccc6ccccc65)c4C[C@@]4(O)[C@@H](C2)N(CC2CC2)CC[C@]314`, for which the Ke was over 500 nM in assay [2], 9 nM in [6] and over 111 nM in assay [14]. The IC50 ratio was 0.9 in [3]; 12.1 in assay [7]; 1.2 in [8]; 12.1 in assay [10]; 1.2 in assay [11]; 0.9 in [12]. The results for the Selectivity ratio in assay [5] and in assay [15] were over 55 and over 12, respectively.

On to `CC(C)(S)[C@@H](NC(=O)[C@H](Cc1ccc(O)cc1)NC(=O)CNC(=O)[C@H](NC(=O)[C@@H](N)Cc1ccccc1)C(C)(C)S)C(=O)O`, for which the figures for the Selectivity ratio in assay [5] and in [15] were 52 and 202, respectively.

As to `Oc1ccc2[nH]c3c(c2c1)C[C@@]1(O)[C@H]2Cc4ccc(O)c5c4[C@@]1(CCN2CC1CC1)[C@H]3O5`, the Ke was 19 nM in [2], 27 nM in assay [6] and 48 nM in [14]. In addition, the IC50 ratio was 3.1 in [3]; 4.7 in assay [7]; 6.4 in [8]; 4.7 in assay [10]; 6.4 in assay [11]; 3.1 in [12]. Further, the Selectivity ratio in assay [5] turned out to be 0.7; in [15], 1.8.

Take `CC(=O)O[C@@]12Cc3c([nH]c4ccccc34)[C@@H]3Oc4c(O)ccc5c4[C@@]31CCN(CC1CC1)[C@@H]2C5`: the Ke in assay [2] was over 263 nM; in [6], 2.4 nM; in assay [14] it was over 127 nM. Further, the IC50 ratio amounted to 1.8 in [3]; 43 in assay [7]; 1.4 in assay [8]; 43 in assay [10]; 1.4 in [11]; 1.8 in [12]. Besides, the Selectivity ratio is over 111 in assay [5] and over 54 in [15].

Turning to `Cc1ccc2c3c([nH]c2c1)[C@@H]1Oc2c(O)ccc4c2[C@@]12CCN(CC1CC1)[C@H](C4)[C@]2(O)C3`, the Ke was 55 nM in assay [2], 3.5 nM in [6] and over 143 nM in assay [14]. In addition, the IC50 ratio in assay [3] came out at 1.7; in assay [7] it was 30; in assay [8] it was 2.8; in assay [10], 30; in [11] it was 2.8; in assay [12], 1.7. The results for the Selectivity ratio in assay [5] and in [15] were 16 and over 41, respectively.
